# Measured values: ChEMBL document CHEMBL1921722, “In vitro and in vivo evaluation of select kahalalide F analogs with antitumor and antifungal activities” (Bioorg Med Chem, 2011)
# Assays:
# UACC-257 [1] = assay: Cytotoxicity against human UACC257 cells by sulforhodamine B assay; type: functional
# How it was run: (§1)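 NCI Developmental Therapeutics Program 60-cell-line human tumor panel screen, run at NCI. A single-concentration pre-screen was followed by a five-concentration dose-response in 10-fold steps. GI50 is the concentration that reduces growth of treated cells to half that of untreated control cells. TGI is the concentration that completely halts growth.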
# OVCAR-4 = assay: Cytotoxicity against human OVCAR4 cells by sulforhodamine B assay; type: functional; how it was run: as §1
# SK-OV-3 [2] = assay: Cytotoxicity against human SKOV3 cells by sulforhodamine B assay; type: functional; how it was run: as §1
# RXF 393 = assay: Cytotoxicity against human RXF393 cells by sulforhodamine B assay; type: functional; how it was run: as §1
# UACC-257 [3] = assay: Cytotoxicity against human UACC257 cells assessed as cell growth at 8 nM by sulforhodamine B assay relative to control; type: functional; settings: read-out: Activity
# M14 [4] = assay: Cytotoxicity against human M14 cells assessed as cell growth at 8 nM by sulforhodamine B assay relative to control; type: functional; settings: read-out: Activity
# SW-620 [5] = assay: Cytotoxicity against human SW620 cells assessed as cell growth at 8 nM by sulforhodamine B assay relative to control; type: functional; settings: read-out: Activity
# NCI-H322M [6] = assay: Cytotoxicity against human NCI-H322M cells assessed as cell growth at 8 nM by sulforhodamine B assay relative to control; type: functional; settings: read-out: Activity
# Mus musculus = assay: Acute toxicity in athymic nude mouse assessed as mortality at 25 mg/kg, […]; type: organism-based; parameters: dose 25 mg/kg, route intraperitoneal; settings: in vivo, ip, 576 h
# RPMI-8226 [7] = assay: Cytotoxicity against human RPMI8226 cells assessed as cell growth at 8 nM by sulforhodamine B assay relative to control; type: functional; settings: read-out: Activity
# PC-3 = assay: Cytotoxicity against human PC3 cells assessed as cell growth at 8 nM by sulforhodamine B assay relative to control; type: functional; settings: read-out: Activity
# Hs-578T [8] = assay: Cytotoxicity against human Hs578T cells assessed as cell growth at 8 nM by sulforhodamine B assay relative to control; type: functional; settings: read-out: Activity
# RPMI-8226 [9] = assay: Cytotoxicity against human RPMI8226 cells assessed as cell growth at 80 nM by sulforhodamine B assay relative to control; type: functional; settings: read-out: Activity
# HOP-62 [10] = assay: Cytotoxicity against human HOP62 cells assessed as cell growth at 80 nM by sulforhodamine B assay relative to control; type: functional; settings: read-out: Activity
# HOP-92 = assay: Cytotoxicity against human HOP92 cells assessed as cell growth at 80 nM by sulforhodamine B assay relative to control; type: functional; settings: read-out: Activity
# SK-OV-3 [11] = assay: Cytotoxicity against human SKOV3 cells assessed as cell growth at 80 nM by sulforhodamine B assay relative to control; type: functional; settings: read-out: Activity
# TK-10 = assay: Cytotoxicity against human TK10 cells assessed as cell growth at 80 nM by sulforhodamine B assay relative to control; type: functional; settings: read-out: Activity
# DU-145 = assay: Cytotoxicity against human DU145 cells assessed as cell growth at 80 nM by sulforhodamine B assay relative to control; type: functional; settings: read-out: Activity
# Hs-578T [12] = assay: Cytotoxicity against human Hs578T cells assessed as cell growth at 80 nM by sulforhodamine B assay relative to control; type: functional; settings: read-out: Activity
# RPMI-8226 [13] = assay: Cytotoxicity against human RPMI8226 cells assessed as cell growth at 800 nM by sulforhodamine B assay relative to control; type: functional; settings: read-out: Activity
# SF-295 [14] = assay: Cytotoxicity against human SF295 cells assessed as cell growth at 800 nM by sulforhodamine B assay relative to control; type: functional; settings: read-out: Activity
# IGROV-1 = assay: Cytotoxicity against human IGROV1 cells assessed as cell growth at 800 nM by sulforhodamine B assay relative to control; type: functional; settings: read-out: Activity
# NCI-H226 = assay: Cytotoxicity against human NCI-H226 cells assessed as cell growth at 8 uM by sulforhodamine B assay relative to control; type: functional; settings: read-out: Activity
# NCI-H322M [15] = assay: Cytotoxicity against human NCI-H322M cells assessed as cell growth at 8 uM by sulforhodamine B assay relative to control; type: functional; settings: read-out: Activity
# KM12 = assay: Cytotoxicity against human KM12 cells assessed as cell growth at 8 uM by sulforhodamine B assay relative to control; type: functional; settings: read-out: Activity
# SW-620 [16] = assay: Cytotoxicity against human SW620 cells assessed as cell growth at 8 uM by sulforhodamine B assay relative to control; type: functional; settings: read-out: Activity
# SF-295 [17] = assay: Cytotoxicity against human SF295 cells assessed as cell growth at 8 uM by sulforhodamine B assay relative to control; type: functional; settings: read-out: Activity
# SK-MEL-2 = assay: Cytotoxicity against human SK-MEL-2 cells assessed as cell growth at 8 uM by sulforhodamine B assay relative to control; type: functional; settings: read-out: Activity
# MOLT-4 = assay: Cytotoxicity against human MOLT4 cells assessed as cell growth at 80 uM by sulforhodamine B assay relative to control; type: functional; settings: read-out: Activity
# RPMI-8226 [18] = assay: Cytotoxicity against human RPMI8226 cells assessed as cell growth at 80 uM by sulforhodamine B assay relative to control; type: functional; settings: read-out: Activity
# A549 = assay: Cytotoxicity against human A549 cells assessed as cell growth at 80 uM by sulforhodamine B assay relative to control; type: functional; settings: read-out: Activity
# How it was run: (§2)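 Run at NCI in the DTP 60-cell-line human tumor panel by standard procedure. Compounds were first screened at a single concentration, then tested at five tenfold-spaced concentrations. GI50 is the concentration reducing treated-cell growth to half that of untreated controls; TGI is the concentration completely halting growth.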
# SF-295 [19] = assay: Cytotoxicity against human SF295 cells assessed as cell growth at 80 uM by sulforhodamine B assay relative to control; type: functional; settings: read-out: Activity
# Malme-3M = assay: Cytotoxicity against human MALME-3M cells assessed as cell growth at 80 uM by sulforhodamine B assay relative to control; type: functional; settings: read-out: Activity
# M14 [20] = assay: Cytotoxicity against human M14 cells assessed as cell growth at 80 uM by sulforhodamine B assay relative to control; type: functional; settings: read-out: Activity
# UACC-257 [21] = assay: Cytotoxicity against human UACC257 cells assessed as cell growth at 80 uM by sulforhodamine B assay relative to control; type: functional; settings: read-out: Activity
# 786-0 = assay: Cytotoxicity against human 786-0 cells assessed as cell growth at 80 uM by sulforhodamine B assay relative to control; type: functional; settings: read-out: Activity; how it was run: as §2
# BT-549 = assay: Cytotoxicity against human BT549 cells assessed as cell growth at 80 uM by sulforhodamine B assay relative to control; type: functional; settings: read-out: Activity; how it was run: as §2
# SR = assay: Cytotoxicity against human SR cells by sulforhodamine B assay; type: functional; how it was run: as §1
# EKVX = assay: Cytotoxicity against human EKVX cells by sulforhodamine B assay; type: functional
# How it was run: (§3)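 Run by the NCI Developmental Therapeutics Program on its 60-line human tumour cell panel using the standard procedure. Compounds went through a single-concentration prescreen first, and those active by NCI criteria went on to a five-concentration growth-inhibition test. GI50 is the concentration that cuts growth of treated cells to half that of untreated control cells.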
# HOP-62 [22] = assay: Cytotoxicity against human HOP62 cells by sulforhodamine B assay; type: functional; how it was run: as §3
compound,measurement,setting,value
C/C=C1\NC(=O)[C@H](Cc2ccccc2)NC(=O)[C@@H](C(C)C)NC(=O)[C@@H]([C@@H](C)CC)NC(=O)[C@H](NC(=O)[C@H](NC(=O)[C@H](CCCNCc2ccc(F)c(C)c2)NC(=O)[C@H]2CCCN2C(=O)[C@H](NC(=O)[C@@H](NC(=O)[C@@H](NC(=O)[C@H](NC(=O)CCCC(C)C)C(C)C)[C@@H](C)O)C(C)C)C(C)C)[C@@H](C)CC)[C@@H](C)OC(=O)[C@H](C(C)C)NC1=O,LC50,UACC-257 [1],5.13 µM
same,GI50,UACC-257 [1]; read-out: GI50,1.28 µM
same,TGI,UACC-257 [1]; read-out: TGI,2.55 µM
same,GI50,UACC-257 [1]; read-out: pGI50 (converted),1.29 µM
same,TGI,UACC-257 [1]; read-out: pTGI (converted),2.57 µM
same,GI50,OVCAR-4,0.269 µM
same,TGI,OVCAR-4; read-out: pTGI (converted),0.955 µM
same,LC50,SK-OV-3 [2],0.891 µM
same,GI50,SK-OV-3 [2]; read-out: GI50,0.173 µM
same,TGI,SK-OV-3 [2]; read-out: TGI,0.37 µM
same,GI50,SK-OV-3 [2]; read-out: pGI50 (converted),0.174 µM
same,TGI,SK-OV-3 [2]; read-out: pTGI (converted),0.372 µM
same,GI50,RXF 393,1.35 µM
same,LC50,RXF 393,6.31 µM
same,TGI,RXF 393; read-out: pTGI (converted),2.95 µM
same,growth at 0.008 µM,UACC-257 [3],102%
same,growth at 0.008 µM,M14 [4],105%
same,growth at 0.008 µM,SW-620 [5],99%
same,growth at 0.008 µM,NCI-H322M [6],105%
same,Activity,Mus musculus,Toxic
same,growth at 0.008 µM,RPMI-8226 [7],128%
same,growth at 0.008 µM,PC-3,109%
same,growth at 0.008 µM,Hs-578T [8],102%
same,growth at 0.08 µM,RPMI-8226 [9],129%
same,growth at 0.08 µM,HOP-62 [10],102%
same,growth at 0.08 µM,HOP-92,105%
same,growth at 0.08 µM,SK-OV-3 [11],105%
same,growth at 0.08 µM,TK-10,105%
same,growth at 0.08 µM,DU-145,87%
same,growth at 0.08 µM,Hs-578T [12],97%
same,growth at 0.8 µM,RPMI-8226 [13],59%
same,growth at 0.8 µM,SF-295 [14],89%
same,growth at 0.8 µM,IGROV-1,48%
same,growth at 8 µM,NCI-H226,-64%
same,growth at 8 µM,NCI-H322M [15],-95%
same,growth at 8 µM,KM12,-85%
same,growth at 8 µM,SW-620 [16],-100%
same,growth at 8 µM,SF-295 [17],-89%
same,growth at 8 µM,SK-MEL-2,-80%
same,growth at 80 µM,MOLT-4,9%
same,growth at 80 µM,RPMI-8226 [18],-21%
same,growth at 80 µM,A549,1%
same,growth at 80 µM,SF-295 [19],-35%
same,growth at 80 µM,Malme-3M,12%
same,growth at 80 µM,M14 [20],-49%
same,growth at 80 µM,UACC-257 [21],-70%
same,growth at 80 µM,786-0,-98%
same,growth at 80 µM,BT-549,-58%
same,GI50,SR,1.58 µM
same,LC50,SR,> 75.9 µM
same,TGI,SR; read-out: pTGI (converted),3.47 µM
same,GI50,EKVX,0.759 µM
same,CC50,EKVX; read-out: pLC50 (the source's name) (converted),4.37 µM
same,TGI,EKVX; read-out: pTGI (converted),1.82 µM
same,GI50,HOP-62 [22],1.2 µM
same,LC50,HOP-62 [22],4.37 µM
same,TGI,HOP-62 [22]; read-out: pTGI (converted),2.29 µM
